{"source": "paper PMC5109833", "about": "(Journal of medicinal chemistry, 2015)", "key": {"[1]": {"system": "pSTAT6 in CD4+ T lymphocytes", "type": "cell-based", "conditions": "primary mouse CD4+ T lymphocytes, Figure S2", "how_it_was_run": "(§1)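 CD4+ T cells magnetically sorted from C57BL/6J mice. Activated on plate-bound anti-CD3 and/or anti-CD28 with IL-2 or IL-4 for 15 min. Lysed in kinase lysis buffer with protease inhibitors, 10 mM NaF and 1 mM Na3VO4. Protein equalised by Bradford, then immunoblotted for phospho-STAT5 Tyr694/STAT5 or phospho-STAT6 Tyr641/STAT6.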"}, "[2]": {"system": "CCL26 (eotaxin-3) mRNA in Beas-2B cells", "assay": "Inhibition of IL-13 stimulated CCL26", "type": "cell-based, human", "conditions": "IL-13, 100 nM", "how_it_was_run": "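Beas-2B cells plated at 4 × 10^5 cells/well and held overnight in complete medium, then serum-starved 2 h. Pretreated with test compound 2 h, then stimulated with IL-13 overnight in serum-free medium. RNA extracted with Trizol and reverse transcribed. CCL26 quantified relative to β-actin by TaqMan real-time PCR.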"}, "[3]": {"system": "pSTAT6 (Tyr641) in Beas-2B cells", "conditions": "IL-4 and IL-13 stimulated; cited from earlier work"}, "STAT6 (SH2 domain)": {"target": "T1, STAT6 (SH2 domain) (Homo sapiens, UniProt P42226)", "T1 sequence (P42226 517-632 limits assumed)": "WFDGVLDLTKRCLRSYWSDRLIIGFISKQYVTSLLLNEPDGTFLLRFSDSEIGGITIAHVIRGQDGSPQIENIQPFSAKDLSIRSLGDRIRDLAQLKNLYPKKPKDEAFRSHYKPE", "assay": "Fluorescence polarization assay of affinity for STAT6", "type": "binding"}, "[4]": {"system": "pSTAT6 (Tyr641) in Beas-2B cells", "assay": "Inhibition of STAT6 Tyr641 phosphorylation in intact Beas-2B cells", "type": "cell-based, human", "conditions": "for pSTAT6 inhibition potency (in words): IL-4, Figure 4B", "how_it_was_run": "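Beas-2B cells seeded at 3.0 × 10^5 cells/well the day before. Prodrug added from DMSO stocks (5–10 μM stock) for 2 h, then IL-4 2 ng/mL for 1 h. Cells washed in cold PBS, lysed with PMSF, and protein measured by Lowry. 15–30 µg run on 10% SDS-PAGE and probed for pSTAT6 Tyr641 with ECL detection, then stripped and reprobed for total STAT6. Bands quantified densitometrically.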"}, "Beas-2B cells": {"system": "Beas-2B cells", "assay": "Beas-2B cell viability/proliferation, MTS assay, 72 h", "type": "cell-based, human", "conditions": "72 h exposure", "how_it_was_run": "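Beas-2B cells seeded at 2000 cells/well. Test compound made as 10 mM DMSO stock, serially diluted in DMSO, and equal amounts of each dilution added. Incubation at 37 °C for 72 h. Medium then replaced with 1:5 MTS/PBS for a further 1 h. Viable cells estimated from optical density at 490 nm.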"}, "pAkt in MDA-MB-468 cells": {"system": "pAkt in MDA-MB-468 cells", "assay": "Inhibition of EGF-stimulated pAkt in MDA-MB-468 cells", "type": "cell-based, human", "conditions": "serum starved MDA-MB-468, EGF"}, "[5]": {"system": "pSTAT5 in CD4+ T lymphocytes", "type": "cell-based", "conditions": "primary mouse CD4+ T lymphocytes", "how_it_was_run": "as §1"}}, "note": "Like-named read-outs stand apart in the source and are kept apart here. Peptide text beside a SMILES is read from it."}
{"molecule": "CC(C)(C)C(=O)OCOP(=O)(OCOC(=O)C(C)(C)C)C(F)(F)c1ccc(/C=C/C(=O)N[C@H](C(=O)N2CCC[C@H]2C(=O)N(c2ccccc2)c2ccc(I)cc2)C(C)(C)C)cc1", "note": "[compound 17]", "values": [{"measurement": "inhibition of IL-4 stimulated pSTAT6", "setting": "[1]", "result": "relatively weak"}, {"measurement": "inhibition of CCL26 mRNA expression at 100 nM", "setting": "[2]", "result": "> 50", "unit": "%"}, {"measurement": "concentration giving significant inhibition of pSTAT6", "setting": "[3]", "result": "≥ 1", "unit": "µM"}]}
{"molecule": "C/C(=C\\C(=O)N[C@H](C(=O)N1CCCC1/C=C/CCc1ccccc1)C(C)(C)C)c1ccc(OP(=O)(O)O)cc1", "note": "(stereo partly drawn) [compound 25]", "values": [{"measurement": "IC50", "setting": "STAT6 (SH2 domain)", "result": 0.5, "unit": "µM"}]}
{"molecule": "CC(C)(C)[C@H](NC(=O)/C=C/c1ccc(OP(=O)(O)O)cc1)C(=O)N1CCC[C@H]1C(=O)N(c1ccccc1)c1ccc(I)cc1", "note": "[18a]", "values": [{"measurement": "IC50", "setting": "STAT6 (SH2 domain)", "result": 0.04, "unit": "µM"}]}
{"molecule": "CC(C)(C)C(=O)OCOP(=O)(OCOC(=O)C(C)(C)C)C(F)(F)c1ccc(/C=C/C(=O)N[C@H](C(=O)N2CCC[C@H]2C(=O)Nc2ccccc2)C(C)(C)C)cc1", "note": "[compound 30]", "values": [{"measurement": "loss of pSTAT6 inhibition potency relative to 29", "setting": "[4]; IL-4", "result": "approximately 25 fold"}, {"measurement": "cell viability (in words)", "setting": "Beas-2B cells", "result": "the fraction of viable cells paralleled pSTAT6 inhibition"}, {"measurement": "lowest concentration with potent inhibition of pAkt", "setting": "pAkt in MDA-MB-468 cells", "result": 100, "unit": "nM"}, {"measurement": "inhibition of IL-2 mediated STAT5 phosphorylation", "setting": "[5]", "result": "not an inhibitor of pSTAT5"}]}
{"molecule": "CC[C@H](C)[C@H](NC(=O)[C@H](CC(C)C)NC(=O)[C@H](CC(=O)O)NC(=O)[C@H](CCC(N)=O)NC(=O)[C@H](Cc1ccccc1)NC(=O)[C@@H]1CCCN1C(=O)[C@H](CCCCN)NC(=O)[C@H](Cc1ccc(OP(=O)(O)O)cc1)NC(C)=O)C(N)=O", "note": "[compound 1, Ac-pTyr-Lys-Pro-Phe-Gln-Asp-Leu-Ile-NH2] (HELM PEPTIDE1{[ac].[O=C([C@H](Cc1ccc(OP(=O)(O)O)cc1)N[*:1])[*:2]].K.P.F.Q.D.L.I.[am]}$$$$V2.0)", "values": [{"measurement": "IC50", "setting": "STAT6 (SH2 domain)", "result": 2, "unit": "µM"}]}
{"molecule": "C/C(=C\\C(=O)N[C@H](C(=O)N1CCC[C@H]1C(=O)N(C)c1ccccc1)C(C)(C)C)c1ccc(C(F)(F)P(=O)(OCOC(=O)C(C)(C)C)OCOC(=O)C(C)(C)C)cc1", "note": "[compound 31]", "values": [{"measurement": "pSTAT6 inhibition potency (in words)", "setting": "[4]", "result": "retains potency"}, {"measurement": "cell viability (in words)", "setting": "Beas-2B cells", "result": "nearly identical to that of 29"}, {"measurement": "inhibition of pAkt at 5 µM", "setting": "pAkt in MDA-MB-468 cells", "result": "mild inhibition"}, {"measurement": "inhibition of IL-2 mediated STAT5 phosphorylation", "setting": "[5]", "result": "robust inhibition"}, {"measurement": "inhibition of CCL26 mRNA expression at 100 nM", "setting": "[2]", "result": "> 50", "unit": "%"}]}
{"molecule": "C/C(=C\\C(=O)N[C@H](C(=O)N1CCC[C@H]1C(=O)N(C)C1CCCCC1)C(C)(C)C)c1ccc(C(F)(F)P(=O)(OCOC(=O)C(C)(C)C)OCOC(=O)C(C)(C)C)cc1", "note": "[compound 32]", "values": [{"measurement": "pSTAT6 inhibition potency (in words)", "setting": "[4]", "result": "high potency"}, {"measurement": "cell viability (in words)", "setting": "Beas-2B cells", "result": "nearly identical to that of 29"}, {"measurement": "inhibition of IL-2 mediated STAT5 phosphorylation", "setting": "[5]", "result": "robust inhibition"}]}
{"molecule": "CC(C)(C)C(=O)OCOP(=O)(OCOC(=O)C(C)(C)C)C(F)(F)c1ccc(/C=C/C(=O)N[C@H](C(=O)N2CCC[C@H]2C(=O)N(c2ccccc2)c2ccccc2)C(C)(C)C)cc1", "note": "[compound 28]", "values": [{"measurement": "concentration giving complete inhibition of pSTAT6", "setting": "[4]; prodrug 2 h, IL-4 1 h", "result": 500, "unit": "nM"}, {"measurement": "concentration giving significant inhibition of pSTAT6", "setting": "[4]; prodrug 2 h, IL-4 1 h", "result": 100, "unit": "nM"}, {"measurement": "effect on cell viability at concentrations ≤1 µM", "setting": "Beas-2B cells", "result": "did not affect viability"}, {"measurement": "inhibition of IL-2 mediated STAT5 phosphorylation", "setting": "[5]", "result": "robust inhibition"}]}
{"molecule": "CN(C(=O)[C@@H]1CCCN1C(=O)[C@@H](NC(=O)/C=C/c1ccc(C(F)(F)P(=O)(OCOC(=O)C(C)(C)C)OCOC(=O)C(C)(C)C)cc1)C(C)(C)C)c1ccccc1", "note": "[compound 29]", "values": [{"measurement": "concentration giving nearly complete inhibition of pSTAT6", "setting": "[4]; prodrug 2 h, IL-4 1 h", "result": 100, "unit": "nM"}, {"measurement": "concentration giving significant inhibition of pSTAT6", "setting": "[4]; prodrug 2 h, IL-4 1 h", "result": 50, "unit": "nM"}, {"measurement": "effect on cell viability at concentrations ≤1 µM", "setting": "Beas-2B cells", "result": "did not affect viability"}, {"measurement": "inhibition of pAkt at 5 µM", "setting": "pAkt in MDA-MB-468 cells", "result": "mild inhibition"}, {"measurement": "inhibition of IL-2 mediated STAT5 phosphorylation", "setting": "[5]", "result": "robust inhibition"}]}
